Source: ChEMBL document CHEMBL4017520, “Discovery, Structure-Activity Relationship, and Antiparkinsonian Effect of a Potent and Brain-Penetrant Chemical Series of Positive Allosteric Modulators of Metabotropic Glutamate Receptor 4” (J Med Chem, 2017)
Activity calls are given as the source filed them. No cut-off for these calls is given here.

How the values were obtained:
[1] = target: Metabotropic glutamate receptor 5 (Homo sapiens) (UniProt P41594); test: Activity at human mGlu5 receptor expressed in HEK293 cells co-expressing Gi/Gq assessed as effect on intracellular calcium level up to 10 uM after 10 mins by Fluo4-AM dye based fluorescence assay; assay type: functional, cell-based
Procedure, shortened: (§1)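 HEK-293 cells transiently expressing the human mGluR with a promiscuous or chimeric G protein were serum-starved 3 h and loaded 1.5 h with 1 μM Fluo4-AM. Compound alone was added in assay buffer, and calcium fluorescence (ex 485/em 525) was recorded for 10 min as agonist readout.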

[2] = target: Metabotropic glutamate receptor 7 (Homo sapiens) (UniProt Q14831); test: Activity at human mGlu7 receptor expressed in HEK293 cells co-expressing Gi/Gq assessed as effect on intracellular calcium level up to 10 uM after 10 mins by Fluo4-AM dye based fluorescence assay; assay type: functional, cell-based; procedure, shortened: as §1
[3] = target: Metabotropic glutamate receptor 8 (Homo sapiens) (UniProt O00222); test: Agonist activity at human mGlu8 receptor expressed in HEK293 cells co-expressing Gi/Gq assessed as increase in intracellular calcium level at 10 uM after 10 mins by Fluo4-AM dye based fluorescence assay relative to control; assay type: functional, cell-based
Procedure, shortened: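 Human mGluR8 in transiently transfected HEK293 cells loaded with Fluo4-AM. Compound alone was added and fluorescence followed for 10 min. Stimulation is expressed relative to the maximal glutamate response.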

[4] = target: D(1A) dopamine receptor (Homo sapiens) (UniProt P21728); test: Agonist activity at D1 receptor (unknown origin) at 10 uM
[5] = target: D(1A) dopamine receptor (Homo sapiens) (UniProt P21728); test: Positive allosteric modulation of D1 receptor (unknown origin) at 10 uM
[6] = target: D(1A) dopamine receptor (Homo sapiens) (UniProt P21728); test: Antagonist activity at D1 receptor (unknown origin) at 10 uM
[7] = target: D(2) dopamine receptor (Homo sapiens) (UniProt P14416); test: Antagonist activity at D2L receptor (unknown origin) at 10 uM
[8] = target: Adenosine receptor A2a (Homo sapiens) (UniProt P29274); test: Agonist activity at A2A receptor (unknown origin) at 10 uM
[9] = target: Receptor-type tyrosine-protein kinase FLT3 (Homo sapiens) (UniProt P36888); test: Inhibition of Flt3 (unknown origin) at 10 uM relative to control
[10] = target: Interleukin-1 receptor-associated kinase 4 (Homo sapiens) (UniProt Q9NWZ3); test: Inhibition of IRAK4 (unknown origin) at 10 uM
[11] = system: Rattus norvegicus; test: Protection against 6-OHDA induced parkinsonian motor deficit in Sprague-Dawley rat assessed as increase in rearing time at 30 mg/kg, ip after 28 days post surgery; assay type: functional, organism-based
Procedure, shortened: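 Adult male Sprague−Dawley rats with bilateral 6-OHDA striatal lesions given compound 30 mg/kg ip or vehicle at T0; spontaneous locomotor activity (active time, slow activity, rearing) counted in 5-min bins versus pre-surgery vehicle; n = 10.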

[12] = target: Amine oxidase [flavin-containing] B (Homo sapiens, UniProt P27338); test: Activity at MAO-B (unknown origin) up to 10 uM; assay type: ADME
[13] = Cmax in Sprague-Dawley rat at 1 mg/kg, iv administered as single dose by LC-MS/MS analysis; assay type: ADME, organism-based; design: dose 1 mg/kg, route intravenous; settings: in vivo
[14] = system: Mus musculus; test: Half life in C57BL/6 mouse at 2 mg/kg, iv administered as single dose by LC-MS/MS analysis; assay type: ADME, organism-based; settings: in vivo
Procedure, shortened: (§2)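 Single iv dose, 1 mg/kg in rat or 2 mg/kg in mouse; plasma PK parameters derived; brain/plasma ratio taken at 1 h postdose (rat) or 30 min postdose (mouse). Mean of 3 rats; 2 mice for mouse Cmax and brain/plasma.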

[15] = Plasma clearance in Sprague-Dawley rat at 1 mg/kg, iv administered as single dose by LC-MS/MS analysis; assay type: ADME, organism-based; procedure, shortened: as §2
[16] = Volume of distribution in Sprague-Dawley rat at 1 mg/kg, iv administered as single dose by LC-MS/MS analysis; assay type: ADME, organism-based; settings: in vivo
Procedure, shortened: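 Single intravenous dose: rats 1 mg/kg, mice 2 mg/kg. Plasma concentration–time data yielded Cmax, t1/2, AUC0−∞, plasma clearance and volume of distribution. Values are mean ±SEM of 3 animals.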

[17] = Tmax in Sprague-Dawley rat plasma at 10 mg/kg, po administered as single dose by LC-MS/MS analysis; assay type: ADME, organism-based
Procedure, shortened: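 Single-dose plasma PK after ip (10 or 30 mg/kg) or oral (10 mg/kg) dosing in rats, and oral 10 mg/kg dosing in mice. […] Values are mean ±SEM of 3 rats or 2 mice.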

[18] = Half life in Sprague-Dawley rat plasma at 10 mg/kg, ip administered as single dose by LC-MS/MS analysis; assay type: ADME, organism-based
Procedure, shortened: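 Single dose ip (10 or 30 mg/kg, rat) or oral (10 mg/kg, rat or mouse); plasma Cmax, Tmax, half-life, AUC0−inf derived; brain concentration and brain/plasma ratio at 30 min postdose. Mean of 3 rats or 2 mice.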

[19] = AUC (0 to infinity) in Sprague-Dawley rat plasma at 10 mg/kg, po administered as single dose by LC-MS/MS analysis; assay type: ADME, organism-based; design: dose 10 mg/kg, time infinity, route oral
Procedure, shortened: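 Rats given a single oral dose of 10 mg/kg. The first plasma sample was taken at 15 min, and sampling continued to 24 h postdose. Brain was sampled at 30 min. Values are the mean (±SEM) of 3 rats.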

[20] = Ratio of drug uptake in Sprague-Dawley rat brain at 10 mg/kg, po to EC50 for rat mGlu4 receptor expressed in HEK293 cells
Procedure, shortened: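 Rats received a single ip or oral dose. Brain concentration was measured 30 min postdose, mean of 3 rats, and divided by the EC50 measured in cell lines overexpressing rat mGluR4.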

[21] = Oral bioavailability in Sprague-Dawley rat plasma at 10 mg/kg administered as single dose by LC-MS/MS analysis; assay type: ADME, organism-based
[22] = Protein binding in Sprague-Dawley rat brain at 10 uM by rapid equilibrium dialysis; assay type: ADME, tissue-based; settings: read-out: PB (converted)
[23] = Plasma concentration in Sprague-Dawley rat at 30 mg/kg, ip after 240 mins; assay type: ADME, organism-based
Procedure, shortened: (§3)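 Rats dosed 30 mg/kg ip; plasma sampled over time, brain measured at 30 and 60 min; brain/plasma ratio averaged over 30 and 60 min.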

[24] = Drug uptake in Sprague-Dawley rat brain at 30 mg/kg, ip after 30 mins; assay type: ADME, organism-based; settings: read-out: Drug uptake
[25] = Drug uptake in Sprague-Dawley rat brain at 30 mg/kg, ip after 120 mins; assay type: ADME, organism-based; settings: read-out: Drug uptake
[26] = Ratio of fraction unbound in Sprague-Dawley rat brain at 30 mg/kg, ip after 30 mins to EC50 for rat mGlu4 receptor expressed in HEK293 cells
[27] = Ratio of fraction unbound in Sprague-Dawley rat brain at 30 mg/kg, ip after 60 mins to EC50 for rat mGlu4 receptor expressed in HEK293 cells
[28] = Ratio of fraction unbound in Sprague-Dawley rat brain at 30 mg/kg, ip after 240 mins to EC50 for rat mGlu4 receptor expressed in HEK293 cells
[29] = Ratio of drug uptake in Sprague-Dawley rat brain to plasma at 30 mg/kg, ip after 30 to 60 mins; assay type: ADME, organism-based; settings: read-out: BPR; procedure, shortened: as §3
[30] = system: Rattus norvegicus; test: Toxicity in 6-OHDA induced parkinsonian motor deficit Sprague-Dawley rat model assessed as induction of dyskinesia at 30 mg/kg, ip; assay type: organism-based; settings: in vivo

Chain of D(1A) dopamine receptor (Homo sapiens) (P21728 whole entry): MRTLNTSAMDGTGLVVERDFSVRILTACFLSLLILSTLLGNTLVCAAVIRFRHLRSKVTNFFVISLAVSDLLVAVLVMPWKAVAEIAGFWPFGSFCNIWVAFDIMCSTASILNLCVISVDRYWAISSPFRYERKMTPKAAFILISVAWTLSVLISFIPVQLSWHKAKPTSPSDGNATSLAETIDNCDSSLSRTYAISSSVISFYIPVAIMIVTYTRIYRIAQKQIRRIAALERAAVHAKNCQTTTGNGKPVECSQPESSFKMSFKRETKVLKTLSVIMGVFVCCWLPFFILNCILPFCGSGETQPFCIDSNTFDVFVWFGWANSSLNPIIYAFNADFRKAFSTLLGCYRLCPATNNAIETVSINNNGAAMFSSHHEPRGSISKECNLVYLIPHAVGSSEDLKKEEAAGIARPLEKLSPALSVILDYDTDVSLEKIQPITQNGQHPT
Chain of Metabotropic glutamate receptor 5 (Homo sapiens) (P41594 21-1212 limits assumed): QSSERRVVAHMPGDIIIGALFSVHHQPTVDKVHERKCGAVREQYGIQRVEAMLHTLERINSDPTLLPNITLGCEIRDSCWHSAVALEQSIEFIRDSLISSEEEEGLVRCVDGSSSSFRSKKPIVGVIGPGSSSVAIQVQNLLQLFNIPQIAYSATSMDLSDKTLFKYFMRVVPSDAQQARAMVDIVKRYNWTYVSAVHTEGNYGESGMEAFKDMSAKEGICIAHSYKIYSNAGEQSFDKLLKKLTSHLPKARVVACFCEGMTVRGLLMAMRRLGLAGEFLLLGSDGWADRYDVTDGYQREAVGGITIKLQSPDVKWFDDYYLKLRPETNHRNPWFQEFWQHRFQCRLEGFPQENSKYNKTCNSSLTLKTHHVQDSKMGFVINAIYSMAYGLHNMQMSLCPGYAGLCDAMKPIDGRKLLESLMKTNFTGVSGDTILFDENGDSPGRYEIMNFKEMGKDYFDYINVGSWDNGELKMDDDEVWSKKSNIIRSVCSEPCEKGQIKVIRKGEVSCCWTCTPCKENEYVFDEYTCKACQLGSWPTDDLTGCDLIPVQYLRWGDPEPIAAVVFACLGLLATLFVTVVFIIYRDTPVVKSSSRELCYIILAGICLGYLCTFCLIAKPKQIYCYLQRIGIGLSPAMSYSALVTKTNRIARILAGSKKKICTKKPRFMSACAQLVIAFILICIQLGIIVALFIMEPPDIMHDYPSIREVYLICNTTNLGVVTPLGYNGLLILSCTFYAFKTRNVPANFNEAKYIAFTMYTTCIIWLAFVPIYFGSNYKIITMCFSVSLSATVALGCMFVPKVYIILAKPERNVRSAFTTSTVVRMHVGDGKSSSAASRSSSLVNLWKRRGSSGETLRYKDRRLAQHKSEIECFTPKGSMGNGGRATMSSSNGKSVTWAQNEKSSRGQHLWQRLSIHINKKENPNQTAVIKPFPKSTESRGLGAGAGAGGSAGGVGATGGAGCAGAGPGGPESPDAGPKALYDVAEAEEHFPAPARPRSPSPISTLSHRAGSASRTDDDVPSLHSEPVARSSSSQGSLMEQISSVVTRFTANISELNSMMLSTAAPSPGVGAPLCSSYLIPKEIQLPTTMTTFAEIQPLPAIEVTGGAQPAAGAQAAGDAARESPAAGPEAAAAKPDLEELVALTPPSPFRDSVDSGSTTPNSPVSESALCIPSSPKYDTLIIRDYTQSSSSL
Chain of D(2) dopamine receptor (Homo sapiens) (P14416 whole entry): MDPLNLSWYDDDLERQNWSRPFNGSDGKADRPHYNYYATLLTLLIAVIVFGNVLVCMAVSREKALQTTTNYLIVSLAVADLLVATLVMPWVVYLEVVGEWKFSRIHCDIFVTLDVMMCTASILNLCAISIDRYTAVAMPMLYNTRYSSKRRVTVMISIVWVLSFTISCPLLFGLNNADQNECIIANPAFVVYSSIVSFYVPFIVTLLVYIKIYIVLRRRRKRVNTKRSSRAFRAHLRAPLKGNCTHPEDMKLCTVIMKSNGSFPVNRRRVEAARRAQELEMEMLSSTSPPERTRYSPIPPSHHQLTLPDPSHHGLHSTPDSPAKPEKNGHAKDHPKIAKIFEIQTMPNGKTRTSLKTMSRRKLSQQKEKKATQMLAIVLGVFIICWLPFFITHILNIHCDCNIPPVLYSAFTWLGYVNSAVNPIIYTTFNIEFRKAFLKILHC
Chain of Amine oxidase [flavin-containing] B (P27338 whole entry): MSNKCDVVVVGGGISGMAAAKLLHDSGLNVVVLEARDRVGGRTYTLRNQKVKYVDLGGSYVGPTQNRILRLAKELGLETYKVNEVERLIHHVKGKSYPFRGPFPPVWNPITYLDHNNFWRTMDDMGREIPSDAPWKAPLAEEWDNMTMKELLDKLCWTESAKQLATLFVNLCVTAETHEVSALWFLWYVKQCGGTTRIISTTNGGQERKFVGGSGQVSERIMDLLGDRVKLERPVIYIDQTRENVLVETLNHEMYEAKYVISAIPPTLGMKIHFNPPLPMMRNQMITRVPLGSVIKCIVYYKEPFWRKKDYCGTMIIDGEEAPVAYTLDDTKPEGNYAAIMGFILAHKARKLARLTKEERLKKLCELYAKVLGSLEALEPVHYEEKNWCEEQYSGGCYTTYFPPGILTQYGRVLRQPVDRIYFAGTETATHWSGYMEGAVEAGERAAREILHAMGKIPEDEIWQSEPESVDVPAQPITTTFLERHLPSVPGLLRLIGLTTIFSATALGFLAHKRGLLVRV
Chain of Adenosine receptor A2a (Homo sapiens) (P29274 whole entry): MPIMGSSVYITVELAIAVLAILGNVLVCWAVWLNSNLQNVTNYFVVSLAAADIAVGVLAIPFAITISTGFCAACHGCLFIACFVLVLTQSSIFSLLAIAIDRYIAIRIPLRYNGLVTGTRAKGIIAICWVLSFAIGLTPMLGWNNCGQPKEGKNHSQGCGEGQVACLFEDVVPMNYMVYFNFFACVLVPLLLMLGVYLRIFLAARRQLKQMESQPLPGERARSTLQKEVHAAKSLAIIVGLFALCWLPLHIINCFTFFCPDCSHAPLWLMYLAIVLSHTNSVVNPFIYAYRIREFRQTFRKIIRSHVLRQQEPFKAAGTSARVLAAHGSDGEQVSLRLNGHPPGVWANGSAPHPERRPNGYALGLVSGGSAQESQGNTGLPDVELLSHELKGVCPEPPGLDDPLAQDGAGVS
Chain of Metabotropic glutamate receptor 8 (Homo sapiens) (O00222 whole entry): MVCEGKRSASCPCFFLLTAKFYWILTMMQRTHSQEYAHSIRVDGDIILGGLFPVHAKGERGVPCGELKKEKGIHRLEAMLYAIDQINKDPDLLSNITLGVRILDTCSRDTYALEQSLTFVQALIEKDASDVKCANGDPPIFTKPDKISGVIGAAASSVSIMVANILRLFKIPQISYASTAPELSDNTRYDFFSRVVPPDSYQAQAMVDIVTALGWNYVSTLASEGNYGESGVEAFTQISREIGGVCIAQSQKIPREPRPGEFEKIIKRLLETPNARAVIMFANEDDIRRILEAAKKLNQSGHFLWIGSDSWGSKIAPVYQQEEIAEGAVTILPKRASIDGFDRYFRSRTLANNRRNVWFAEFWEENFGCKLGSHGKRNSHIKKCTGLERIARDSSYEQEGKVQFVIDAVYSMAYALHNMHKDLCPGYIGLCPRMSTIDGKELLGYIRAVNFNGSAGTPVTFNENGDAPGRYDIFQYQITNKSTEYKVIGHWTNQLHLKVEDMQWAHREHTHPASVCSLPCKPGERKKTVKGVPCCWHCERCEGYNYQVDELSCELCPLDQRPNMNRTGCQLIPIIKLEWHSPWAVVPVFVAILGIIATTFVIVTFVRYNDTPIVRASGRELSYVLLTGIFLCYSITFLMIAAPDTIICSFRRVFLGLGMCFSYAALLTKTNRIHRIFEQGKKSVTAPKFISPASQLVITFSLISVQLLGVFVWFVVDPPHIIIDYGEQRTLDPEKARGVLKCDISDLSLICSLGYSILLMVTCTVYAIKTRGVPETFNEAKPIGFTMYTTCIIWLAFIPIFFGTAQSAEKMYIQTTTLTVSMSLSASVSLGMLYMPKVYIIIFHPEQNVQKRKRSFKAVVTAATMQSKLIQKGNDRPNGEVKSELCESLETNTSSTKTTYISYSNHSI
Chain of Metabotropic glutamate receptor 7 (Homo sapiens) (Q14831 whole entry): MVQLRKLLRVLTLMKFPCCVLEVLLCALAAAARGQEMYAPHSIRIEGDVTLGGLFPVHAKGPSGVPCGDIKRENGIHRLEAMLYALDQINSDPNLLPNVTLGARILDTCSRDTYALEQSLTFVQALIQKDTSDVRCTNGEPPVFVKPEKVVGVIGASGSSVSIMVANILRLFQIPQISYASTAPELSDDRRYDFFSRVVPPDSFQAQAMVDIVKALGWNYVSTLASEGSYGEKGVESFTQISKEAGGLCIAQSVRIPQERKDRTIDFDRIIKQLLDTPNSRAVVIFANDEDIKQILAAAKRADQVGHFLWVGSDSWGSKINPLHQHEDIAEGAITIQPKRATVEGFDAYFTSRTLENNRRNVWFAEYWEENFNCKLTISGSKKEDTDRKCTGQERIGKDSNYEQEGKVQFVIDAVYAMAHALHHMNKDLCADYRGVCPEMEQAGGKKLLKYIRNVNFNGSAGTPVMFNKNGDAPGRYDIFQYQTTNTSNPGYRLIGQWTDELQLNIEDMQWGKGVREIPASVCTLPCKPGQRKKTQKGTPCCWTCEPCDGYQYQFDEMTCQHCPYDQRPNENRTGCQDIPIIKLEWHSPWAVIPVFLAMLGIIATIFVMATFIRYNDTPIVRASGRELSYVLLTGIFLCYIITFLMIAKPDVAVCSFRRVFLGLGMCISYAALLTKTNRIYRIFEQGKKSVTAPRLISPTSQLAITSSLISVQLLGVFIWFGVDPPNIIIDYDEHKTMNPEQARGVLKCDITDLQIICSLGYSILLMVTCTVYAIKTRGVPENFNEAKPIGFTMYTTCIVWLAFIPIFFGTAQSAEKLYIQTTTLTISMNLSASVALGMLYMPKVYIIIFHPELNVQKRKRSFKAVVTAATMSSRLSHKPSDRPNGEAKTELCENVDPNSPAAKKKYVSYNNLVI

With O/N=c1\cc(-c2cc3cccn3cn2)oc2ccc(OCCN3CCOCC3)cc12 [listing 1 of 2 here] the Activity [1] was “inactive”, the Activity [2] was “inactive” and the Activity [3] was 23%. The Activity [4] was “inactive”, the Activity [5] was “inactive” and the Activity [6] was “inactive”. For the same compound, the Activity [7] was “inactive”, the Activity [8] was “inactive” and the inhibition [9] was 64%. For the same compound, the inhibition [10] was “inactive” and the Activity [11] was “Active”.

With O/N=c1\cc(-c2cc3cccn3cn2)oc2ccc(OCCN3CCOCC3)cc12 [listing 2 of 2 here] the Activity [12] was “Not Active”, the Cmax [13] was 444 ng/mL and the t1/2 [14] was 12 min. The clearance [15] was 113 mL/min/kg, the Vd [16] was 6.5 L/kg and the Tmax [17] was 20 min. It also gave a half-life [18] of 240 min, an AUC(0-inf) [19] of 903 ng·h/mL and a Ratio [20] of 0.3. For the same compound, the bioavailability [21] was 54%, the fraction unbound at 10 µM [22] was 0.0076 and the concentration at 4 h [23] was 99 ng/mL. For the same compound, the concentration at 0.5 h [24] was 22800 ng/g, the concentration at 2 h [25] was 1740 ng/g and the Ratio [26] was 14.5. For the same compound, the Ratio [27] was 7.6, the Ratio [28] was 0.2 and the Kp [29] was 3.25. For the same compound, the Activity [30] was “Non-Toxic”.
